Measured values from ChEMBL document CHEMBL2057105, “Effect of substitution at N″-position of N'-hydroxy-N-amino guanidines on tumor cell growth” (Bioorg Med Chem Lett, 2012).

Test system: HL-60
Test: Cytotoxicity against human HL60 cells after 72 hrs by trypan blue assay
Type: functional, cell-based
Conditions: HL-60, 72 h
Outline: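 HL-60 cells in log phase, grown in RPMI 1640 with 10% heat-inactivated FCS, 1% L-glutamine and 1% penicillin–streptomycin (37 °C, 5% CO₂), seeded at 0.1 × 10^6/mL in flasks and exposed to increasing compound concentrations for 72 h at 37 °C. Viable cells counted electronically after trypan blue staining; IC50 as 50% growth inhibition; means SD of at least three experiments.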

C/N=C(/NO)N/N=C/c1c2ccccc2cc2ccccc12
IC50: 32.9 µM

CC/N=C(/NO)N/N=C/c1c2ccccc2cc2ccccc12
IC50: 22.6 µM

CCC/N=C(/NO)N/N=C/c1c2ccccc2cc2ccccc12
IC50: 24.9 µM

CC(C)/N=C(/NO)N/N=C/c1c2ccccc2cc2ccccc12
IC50: 29.8 µM

ON/C(=N\C1CCCCC1)N/N=C/c1c2ccccc2cc2ccccc12
IC50: 21.1 µM

ON/C(=N\Cc1ccccc1)N/N=C/c1c2ccccc2cc2ccccc12
IC50: 19.3 µM

ON/C(=N\CCc1ccccc1)N/N=C/c1c2ccccc2cc2ccccc12
IC50: 19.6 µM

CCCC/N=C(\NO)N/N=C/c1c2ccccc2cc2ccccc12
IC50: 21.1 µM

CC(=O)N/C(=N/O)N/N=C/c1c2ccccc2cc2ccccc12
IC50: 20 µM

O=C(N/C(=N/O)N/N=C/c1c2ccccc2cc2ccccc12)c1ccc([N+](=O)[O-])cc1
IC50: 10 µM

O=C(N/C(=N/O)N/N=C/c1c2ccccc2cc2ccccc12)c1cc([N+](=O)[O-])cc([N+](=O)[O-])c1
IC50: 8 µM
